Activity calls are given as the source filed them.
How the values were obtained:
Assay type in all cases: functional, organism-based
[1] = test system: Cryptococcus neoformans; experiment: Antifungal activity against Cryptococcus neoformans at 1 mM by almar blue dye reduction assay
How it was run: (§1)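 Single-point primary screen at 1 mM using Alamar Blue dye reduction as the growth read-out.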

[2] = test system: Escherichia coli; experiment: Antibacterial activity against Escherichia coli at 1 mM by almar blue dye reduction assay; how it was run: as §1
[3] = test system: Staphylococcus aureus; experiment: Antibacterial activity against Staphylococcus aureus at 1 mM by almar blue dye reduction assay; how it was run: as §1
[4] = test system: Saccharomyces cerevisiae; experiment: Antifungal activity against Saccharomyces cerevisiae at 1 mM by almar blue dye reduction assay; how it was run: as §1
[5] = test system: Bacillus cereus; experiment: Antibacterial activity against Bacillus cereus at 1 mM by almar blue dye reduction assay; how it was run: as §1
[6] = test system: Candida albicans; experiment: Antifungal activity against Candida albicans at 1 mM by almar blue dye reduction assay; how it was run: as §1
[7] = test system: Bacillus anthracis; experiment: Antibacterial activity against Bacillus anthracis at 1mM by almar blue dye reduction assay
[8] = test system: Pseudomonas aeruginosa; experiment: Antibacterial activity against Pseudomonas aeruginosa at 1 mM by almar blue dye reduction assay; how it was run: as §1
[9] = test system: Bacillus subtilis; experiment: Antibacterial activity against Bacillus subtilis at 1 mM by almar blue dye reduction assay; how it was run: as §1

Measured: Activity

COc1ccc(C#Cc2cn([C@H](C)C[C@@H]3CC[C@H]([C@@H](C)C(=O)N4CCCC4)O3)nn2)cc1
inactive: all assays above

C[C@H](C[C@@H]1CC[C@H]([C@@H](C)C(=O)N2CCCC2)O1)n1cc(C#Cc2ccccc2[N+](=O)[O-])nn1
inactive: all assays above

C[C@H](C[C@@H]1CC[C@H]([C@@H](C)C(=O)N2CCCC2)O1)n1cc(C#CCN2CCOCC2)nn1
inactive: all assays above

COCC#Cc1cn([C@H](C)C[C@@H]2CC[C@H]([C@@H](C)C(=O)N3CCCC3)O2)nn1
inactive: all assays above

Cc1cccc(NC(=O)NCC#Cc2cn([C@H](C)CC3CCC([C@@H](C)C(=O)N4CCN(CC5CCCO5)CC4)O3)nn2)c1 (single isomer, unassigned)
inactive: all assays above

CC(C)CC#Cc1cn([C@H](C)C[C@@H]2CC[C@H]([C@@H](C)C(=O)N(C)Cc3ccccc3)O2)nn1
inactive: all assays above

C[C@H](C[C@@H]1CC[C@H]([C@@H](C)C(=O)N2CCN(CC3CCCO3)CC2)O1)n1cc(C#CCc2ccccc2)nn1 (some centres not stated)
inactive: all assays above

C[C@H](CC1CCC([C@@H](C)C(=O)N2CCN(CC3CCCO3)CC2)O1)n1cc(C#CCOC(=O)OCc2ccccc2)nn1 (single isomer, unassigned)
inactive: all assays above

C[C@H](C[C@@H]1CC[C@H]([C@@H](C)C(=O)N2CCCC2)O1)n1cc(C#Cc2cccc3ccccc23)nn1
inactive: all assays above

COCC#Cc1cn([C@H](C)C[C@@H]2CC[C@H]([C@@H](C)C(=O)N3CCN(CC4CCCO4)CC3)O2)nn1 (some centres not stated)
inactive: all assays above

CCOC(=O)C#Cc1cn([C@H](C)CC2CCC([C@@H](C)C(=O)N3CCCC3)O2)nn1 (single isomer, unassigned)
inactive: all assays above

CCN(CC)C(=O)[C@H](C)C1CCC(C[C@@H](C)n2cc(C#CCNC(=O)OCc3ccccc3)nn2)O1 (single isomer, unassigned)
inactive: all assays above

CCN(CC)C(=O)[C@H](C)[C@H]1CC[C@@H](C[C@@H](C)n2cc(C#CCN(C)C)nn2)O1
inactive: all assays above

Reference: ChEMBL document CHEMBL1155099, “Natural products in parallel synthesis: triazole libraries of nonactic acid” (2008)
